Laboratory results taken from ChEMBL document CHEMBL1139492, “Structure-activity relationships and effects on neuroactive steroid synthesis in a series of 2-phenylimidazo[1,2-a]pyridineacetamide peripheral benzodiazepine receptors ligands” (J Med Chem, 2005).

Tests used:
Rattus norvegicus [1] = assay: Effect of the 25 mg/kg compound on 3-alpha,5alpha-THDOC concentration in rat plasma after 30 min of intraperitoneal administration; type: functional, organism-based; parameters: dose 25 mg/kg
Outline: (§1)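 Male Sprague–Dawley rats, about 60 days old, given 25 mg/kg ip in saline with three drops Tween 80 per 5 mL, 0.3 mL/100 g; sampled 30 min later. Brain taken after focused microwave irradiation of the head, plasma after guillotine. Cortex and plasma extracted with ethyl acetate; steroids measured by radioimmunoassay. Results in ng/g tissue, at least eight rats per group, compared with vehicle-treated rats.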

Rattus norvegicus [2] = assay: Effect of the 25 mg/kg compound on progesterone concentration in rat plasma after 30 min of intraperitoneal administration; type: functional, organism-based; parameters: dose 25 mg/kg; outline: as §1
Rattus norvegicus [3] = assay: Effect of the 25 mg/kg compound on 3-alpha,5alpha-THDOC concentration in rat cerebral cortex after 30 min of intraperitoneal administration; type: functional, organism-based; parameters: dose 25 mg/kg; outline: as §1
Rattus norvegicus [4] = assay: Effect of the 25 mg/kg compound on progesterone concentration in rat cerebral cortex after 30 min of intraperitoneal administration; type: functional, organism-based; parameters: dose 25 mg/kg; outline: as §1
Translocator protein [5] = target: T1, Translocator protein (Rattus norvegicus, UniProt P16257); assay: Inhibitory concentration against peripheral benzodiazepine receptor of rat cerebral cortex; type: tissue-based
T1 sequence (P16257 whole entry, looked up): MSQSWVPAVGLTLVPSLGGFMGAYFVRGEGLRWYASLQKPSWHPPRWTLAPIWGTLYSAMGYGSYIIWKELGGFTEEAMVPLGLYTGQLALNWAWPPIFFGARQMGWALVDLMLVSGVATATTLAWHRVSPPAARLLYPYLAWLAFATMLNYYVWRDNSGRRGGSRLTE
Outline: (§2)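 Rat tissue (cerebral cortex, ovary) homogenised in 50 vol PBS pH 7.4 at 4 °C, spun at 40 000g for 30 min, washed, resuspended in 10 vol PBS. […] Filtration on polyethyleneimine-soaked GF/B filters, scintillation counting. […] Means of three experiments in duplicate; Ki reported.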

[6] = target: Benzodiazepine receptors; peripheral & central (Rattus norvegicus) (UniProt O09028+P15431+P18506+P18508+P19969+P20236+P23574+P23576+P28471+P28473+P30191+P62813+P63079+P63138+Q91ZM7+Q9ES14+P16257); assay: Ratio of inhibition for peripheral benzodiazepine receptor of rat ovary and central benzodiazepine GABA-A receptor; type: tissue-based; parameters: scale not given here; settings: Female gonad
Translocator protein [7] = target: T1, Translocator protein; assay: Displacement of [3H]PK11195 from peripheral benzodiazepine receptor of rat cerebral cortex; type: tissue-based; outline: as §2
[8] = target: GABA-A receptor; anion channel; assay: Displacement of [3H]flunitrazepam from central benzodiazepine GABA-A receptor of rat cerebral cortex; type: tissue-based
Outline: (§3)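 Rat cerebral cortex homogenised in 50 vol ice-cold 50 mM Tris-HCl pH 7.4, spun twice at 20 000g for 10 min. Membranes (0.4–0.5 mg protein) incubated with [3H]flunitrazepam for 60 min at 0 °C. Rapid filtration on GF/B filters, scintillation counting. Nonspecific binding with 5 μM diazepam. Means of three experiments in duplicate; Ki reported.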

Translocator protein [9] = target: T1, Translocator protein; assay: Inhibitory concentration against peripheral benzodiazepine receptor of rat ovary; type: tissue-based, Female gonad; outline: as §2
[10] = target: GABA-A receptor; anion channel; assay: Inhibitory concentration of central benzodiazepine GABA-A receptor of rat cerebral cortex; type: tissue-based; outline: as §3
Translocator protein [11] = target: T1, Translocator protein; assay: Displacement of [3H]-PK11195 from peripheral benzodiazepine receptor of rat ovary; type: tissue-based, Female gonad; outline: as §2
Rattus norvegicus [12] = assay: Effect of the 25 mg/kg compound on 3-alpha,5alpha-THPROG concentration in rat plasma after 30 min of intraperitoneal administration; type: functional, organism-based; parameters: dose 25 mg/kg; outline: as §1
Rattus norvegicus [13] = assay: Effect of the 25 mg/kg compound on 3-alpha,5alpha-THPROG concentration in rat cerebral cortex after 30 min of intraperitoneal administration; type: functional, organism-based; parameters: dose 25 mg/kg; outline: as §1

SMILES | Concentration (Rattus norvegicus [1]) | Concentration (Rattus norvegicus [2]) | Concentration (Rattus norvegicus [3]) | Concentration (Rattus norvegicus [4]) | IC50 (Translocator protein [5]) | Selectivity index [6] | Ki (Translocator protein [7]) | Ki [8] | IC50 (Translocator protein [9]) | pIC50 [10] | Ki (Translocator protein [11]) | Concentration (Rattus norvegicus [12]) | Concentration (Rattus norvegicus [13])
O=C(Cc1c(-c2ccc(Cl)cc2)nc2c(Cl)cc(Cl)cn12)N1CCCCC1 | 9.6 ng/mL | 12.2 ng/mL | 2.9 ng/g | 7.8 ng/g | 5 nM | 2.04 | 3.05 nM | 7590 nM | 92 nM | 5 | 65.4 nM | 19.4 ng/mL | 7.3 ng/g
CCCCN(C)C(=O)Cc1c(-c2ccccc2)nc2c(Cl)cc(Cl)cn12 | 10.4 ng/mL | 13.6 ng/mL | 4.1 ng/g | 10.6 ng/g | 3.5 nM | 3.64 | 2.16 nM |  | 2.3 nM | 5 | 1.72 nM | 16.5 ng/mL | 9.2 ng/g
CCCCN(CCCC)C(=O)Cc1c(-c2ccc(Cl)cc2)nc2c(Cl)cccn12 | 14.9 ng/mL | 26 ng/mL | 2.9 ng/g | 10.3 ng/g | 7.87 nM | 7.65 | 4.64 nM | 6880 nM | 22.6 nM | 5 | 17.2 nM | 23.4 ng/mL | 8.8 ng/g
O=C(Cc1c(-c2ccccc2)nc2c(Cl)cc(Cl)cn12)Nc1ccncc1 |  |  |  |  | 2100 nM | 0.387 | 1240 nM | 7750 nM | 4100 nM | 5 | 2970 nM |  | 
CCCCCCN(CCCCCC)C(=O)Cc1c(-c2ccc(Cl)cc2)nc2ccc(Cl)cn12 |  |  |  |  | 5.11 nM | 1.83 | 3.01 nM | 2560 nM | 48.8 nM | 5.481 | 35.3 nM |  | 
O=C(Cc1c(-c2ccc(Cl)cc2)nc2c(Cl)cc(Cl)cn12)N1CCCC1 |  |  |  |  | 215 nM | 1.02 | 126 nM | 7010 nM | 843 nM | 5 | 608 nM |  | 
CCCCCCN(CCCCCC)C(=O)Cc1c(-c2ccc(Cl)cc2)nc2c(Cl)cc(Cl)cn12 |  |  |  |  | 377 nM | 0.584 | 222 nM | 7750 nM | 2610 nM | 5 | 1890 nM |  | 
CCCCN(CCCC)C(=O)Cc1c(-c2ccc(Cl)cc2)nc2ccccn12 |  |  |  |  |  | 1.19 |  |  |  |  |  |  | 
CCCN(CCC)C(=O)C(C)c1c(-c2ccc(Cl)cc2)nc2c(Cl)cc(Cl)cn12 (configuration not stated) |  |  |  |  | 1200 nM | 0.572 | 701 nM | 7010 nM | 2680 nM | 5 | 1930 nM |  | 
CN(CCc1ccccn1)C(=O)Cc1c(-c2ccccc2)nc2c(Cl)cc(Cl)cn12 |  |  |  |  | 2170 nM | 0.296 | 1280 nM | 7750 nM | 5060 nM | 5 | 3670 nM |  | 
O=C(Cc1c(-c2ccccc2)nc2c(Cl)cc(Cl)cn12)NC1CCCCC1 |  |  |  |  | 1320 nM | 0.884 | 771 nM | 7010 nM | 1310 nM | 5 | 942 nM |  | 
O=C(Cc1c(-c2ccc(Cl)cc2)nc2c(Cl)cc(Cl)cn12)Nc1ccccc1 |  |  |  |  | 19.9 nM | 2.6 | 11.7 nM | 6880 nM | 25.2 nM | 5 | 18.3 nM |  | 
O=C(Cc1c(-c2ccc(Cl)cc2)nc2c(Cl)cc(Cl)cn12)NC1CCCCC1 |  |  |  |  | 229 nM | 0.977 | 140 nM | 7590 nM | 1050 nM | 5 | 749 nM |  | 
CC(C(=O)N(C)Cc1ccccc1)c1c(-c2ccc(Cl)cc2)nc2c(Cl)cc(Cl)cn12 (configuration not stated) |  |  |  |  | 9890 nM |  | 5770 nM | 7010 nM | 11600 nM | 5 | 8330 nM |  | 
O=C(Cc1c(-c2ccccc2)nc2c(Cl)cc(Cl)cn12)N1CCc2ccccc2C1 |  |  |  |  | 38.7 nM | 1.64 | 23.6 nM | 6880 nM | 231 nM | 5 | 164 nM |  | 
CC(C)(C)N(Cc1ccccc1)C(=O)Cc1c(-c2ccc(Cl)cc2)nc2c(Cl)cc(Cl)cn12 |  |  |  |  | 3440 nM | -0.26 | 2100 nM | 7590 nM | 18200 nM | 5 | 12900 nM |  | 
